Laboratory results taken from ChEMBL document CHEMBL1122273, “5-sulfamoylorthanilic acids, a sulfonamide series with salidiuretic activity” (J Med Chem, 1983).
Activity calls are given as the source filed them. The calls are words filed in the database; no cut-off is given here.

Experiments:
[1] = organism: Rattus norvegicus; test: Saluretic activity in the rat measured as concentration of chloride in urine; assay type: functional
Summary of the method: (§1)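 Rats deprived of food 24 h, water ad libitum, dosed 50 mg/kg by stomach tube as suspension in 2% starch, no extra water load. Groups of three in diuresis funnels; urine over first 5 h collected. Na⁺ and K⁺ by flame photometry, Cl⁻ argentometrically; expressed as mequiv/kg.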

[2] = tested on: Canis familiaris; test: Saluretic activity in the dog measured as concentration of Na+ in urinary excretion (2 animals/dose) at (dose 1.56 mg/Kg, po); assay type: functional, Canis lupus familiaris, Urine
Summary of the method: (§2)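 Male beagles trained to rest on a table and to accept stomach tube and catheter. Food withdrawn 24 h before, tap water ad libitum. Bladder emptied by catheter, then 20 mL/kg tap water by stomach tube. Catheterized hourly up to 8 h with 4 mL/kg water orally each time; first 2 h urine served as control. Oral dosing after second catheterization. Pooled 1–6 h urine; Na⁺/K⁺ by flame photometry, Cl⁻ argentometrically.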

[3] = tested on: Canis familiaris; test: Salidiuretic activity on the basis of the 1.56 mg/Kg po dog assay; Compound was highly active; assay type: functional, organism-based; details: Canis lupus familiaris; Urine
[4] = organism: Rattus norvegicus; test: Diuretic activity in the rats, determined by a modified Lipschitz test; assay type: functional, Urine
Summary of the method: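 Modified Lipschitz test: rats deprived of water 24 h, grouped in threes of similar weight in diuresis funnels. Oral dose of 50 mg/kg, suspended in 2% starch solution, by stomach tube.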

[5] = tested on: Canis familiaris; test: Diuretic activity in the dog (2 animals/dose) at (dose 1.56 mg/Kg), when administered perorally; assay type: functional, Canis lupus familiaris, Urine
Summary of the method: (§3)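 Trained male beagles, fasted 24 h with tap water ad libitum. Bladder emptied by catheter, then 20 mL/kg tap water by stomach tube, with 4 mL/kg water at each hourly catheterization up to 8 h. The first 2 h of urine served as control. Oral dosing came after the second catheterization, and 1–6 h urine was pooled. Na⁺ and K⁺ were measured by flame photometry, Cl⁻ argentometrically, in mequiv/kg.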

[6] = organism: Rattus norvegicus; test: Saluretic activity in the rat measured as concentration of Na+ in urine; assay type: functional; summary of the method: as §1
[7] = tested on: Rattus norvegicus; test: Salidiuretic activity on the basis of the 50 mg/kg po rat assay; Compound was moderately active active; assay type: functional, organism-based; design: dose 50 mg/kg; details: Urine
[8] = organism: Rattus norvegicus; test: Saluretic activity in the rat measured as concentration of K+ in urine; assay type: functional; summary of the method: as §1
[9] = It is the ratio, measured as saluretic activity in the dog as concentration of Cl- in urinary excretion (dose 1.56 mg/Kg, po) to that of (Na+)+(K+); assay type: functional, Urine; summary of the method: as §3
[10] = tested on: Canis familiaris; test: Saluretic activity in the dog measured as concentration of Cl - in urinary excretion (2 animals/dose) at (dose 1.56 mg/Kg, po); assay type: functional, Canis lupus familiaris, Urine
Summary of the method: (§4)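 Male beagles trained to the procedures, food withdrawn 24 h before, tap water ad libitum. Bladder emptied by catheter, then 20 mL/kg tap water by stomach tube, plus 4 mL/kg orally at each hourly catheterization up to 8 h. The first 2 h of urine served as control. Compound given orally after the second catheterization. Urine from 1–6 h post-dose pooled; Na⁺ and K⁺ by flame photometry, Cl⁻ argentometrically, in mequiv/kg.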

[11] = tested on: Canis familiaris; test: Saluretic activity in the dog measured as concentration of K+ in urinary excretion (2 animals/dose) at (dose 1.56 mg/Kg, po); assay type: functional, Canis lupus familiaris, Urine; summary of the method: as §2
[12] = It is the ratio, measured as saluretic activity in the dog as concentration of Na+ in urinary excretion (dose 1.56 mg/Kg, po) to that of K; assay type: functional, Urine; summary of the method: as §3
[13] = tested on: Canis familiaris; test: Saluretic activity in the dog measured as concentration of Cl - in urinary excretion (2 animals/dose) at (dose 0.4 mg/Kg, perorally); assay type: functional, Canis lupus familiaris, Urine; summary of the method: as §4
[14] = tested on: Canis familiaris; test: Saluretic activity in the dog measured as concentration of Na+ in urinary excretion (2 animals/dose) at (dose 1.56 mg/Kg, perorally); assay type: functional, Canis lupus familiaris, Urine; summary of the method: as §2
[15] = tested on: Canis familiaris; test: Diuretic activity in the dog (2 animals/dose) at (dose 6.25 mg/Kg), when administered perorally; assay type: functional, Canis lupus familiaris, Urine; summary of the method: as §3
[16] = tested on: Canis familiaris; test: Saluretic activity in the dog measured as concentration of Na+ in urinary excretion (2 animals/dose) at (dose 6.25 mg/Kg, perorally); assay type: functional, Canis lupus familiaris, Urine; summary of the method: as §2
[17] = tested on: Canis familiaris; test: Saluretic activity in the dog measured as concentration of Cl - in urinary excretion (2 animals/dose) at (dose 6.25 mg/Kg, perorally); assay type: functional, Canis lupus familiaris, Urine; summary of the method: as §4
[18] = tested on: Canis familiaris; test: Saluretic activity in the dog measured as concentration of K+ in urinary excretion (2 animals/dose) at (dose 6.25 mg/Kg, perorally); assay type: functional, Canis lupus familiaris, Urine; summary of the method: as §2
[19] = It is the ratio, measured as saluretic activity in the dog as concentration of Na+ in urinary excretion (dose 6.25 mg/Kg, perorally) to that of K; assay type: functional, Urine; summary of the method: as §3
[20] = It is the ratio, measured as saluretic activity in the dog as concentration of Cl- in urinary excretion (dose 0.4 mg/kg perorally) to that of (Na+)+(K+); assay type: functional, Urine; details: route oral; summary of the method: as §3
[21] = It is the ratio, measured as saluretic activity in the dog as concentration of Na+ in urinary excretion (dose 0.4 mg/Kg, perorally) to that of K; assay type: functional, Urine; summary of the method: as §3
[22] = tested on: Canis familiaris; test: Saluretic activity in the dog measured as concentration of Cl - in urinary excretion (2 animals/dose) at (1.56 mg/Kg, perorally); assay type: functional, Canis lupus familiaris, Urine; summary of the method: as §4
[23] = tested on: Canis familiaris; test: Saluretic activity in the dog measured as concentration of K+ in urinary excretion (2 animals/dose) at (dose 1.56 mg/Kg, perorally); assay type: functional, Canis lupus familiaris, Urine; summary of the method: as §4
[24] = It is the ratio, measured as saluretic activity in the dog as concentration of Cl- in urinary excretion ( perorally) to that (Na++K+)
[25] = tested on: Canis familiaris; test: Saluretic activity in the dog measured as concentration of K+ in urinary excretion (2 animals/dose) at (dose 0.4 mg/Kg, perorally); assay type: functional, Canis lupus familiaris, Urine; summary of the method: as §4
[26] = It is the ratio, measured as saluretic activity in the dog as concentration of Cl- in urinary excretion (dose 6.25 mg/Kg, perorally) to that of (Na+)+(K+); assay type: functional, Urine; summary of the method: as §3
[27] = tested on: Canis familiaris; test: Diuretic activity in the dog (2 animals/dose) at (dose 0.4 mg/Kg), when administered perorally; assay type: functional, Canis lupus familiaris, Urine; summary of the method: as §3
[28] = It is the ratio, measured as saluretic activity in the dog as concentration of Na+ in urinary excretion (dose 1.56 mg/Kg, perorally) to that of K; assay type: functional, Urine; summary of the method: as §3
[29] = tested on: Canis familiaris; test: Saluretic activity in the dog measured as concentration of Na+ in urinary excretion (2 animals/dose) at (dose 0.4 mg/Kg, perorally); assay type: functional, Canis lupus familiaris, Urine; summary of the method: as §2
[30] = tested on: Canis familiaris; test: Saluretic activity in the dog measured as concentration of K+ in urinary excretion (2 animals/dose) (dose 1.56 mg/kg, p.o.); assay type: functional, Canis lupus familiaris, Urine; details: route oral; summary of the method: as §4

In the case of CN(c1ccccc1)c1cc(NCc2ccccc2)c(S(=O)(=O)[O-])cc1S(N)(=O)=O.[Na+], the Saluretic activity [1] was 4 m equiv 5hr-1 kg-1, the Saluretic activity [2] was 6.59 m equiv 6hr-1 kg-1 and the Saldiuretic activity [3] was “Active”. The Diuretic activity [4] was 2.6 mL/kg, the Diuretic activity [5] was 71.7 ml kg-1 6hr-1 and the Saluretic activity [6] was 3.5 m equiv 5hr-1 kg-1. The Saldiuretic activity [7] was “Active”, the Saluretic activity [8] was 1.4 m equiv 5hr-1 kg-1 and the Ratio [9] was 0.9. The Saldiuretic activity [10] was 7.34 m equiv 6hr-1 kg-1, the Saluretic activity [11] was 1.51 m equiv 6hr-1 kg-1 and the Ratio [12] was 4.4.
With NS(=O)(=O)c1cc(S(=O)(=O)[O-])c(NCc2ccco2)cc1Cl.[Na+] the Saluretic activity [1] was 8.3 m equiv 5hr-1 kg-1, the Saluretic activity [13] was 0.69 m equiv 6hr-1 kg-1 and the Saluretic activity [14] was 2.61 m equiv 6hr-1 kg-1. The Diuretic activity [15] was 66.5 ml kg-1 6hr-1, the Saluretic activity [16] was 4.36 m equiv 6hr-1 kg-1 and the Saldiuretic activity [17] was 4.74 m equiv 6hr-1 kg-1. It also gave a Saldiuretic activity [18] of 0.78 m equiv 6hr-1 kg-1, a Ratio [19] of 5.6 and a Diuretic activity [4] of 2.8 mL/kg. For the same compound, the Diuretic activity [5] was 42.4 ml kg-1 6hr-1, the Ratio [20] was 1.1 and the Ratio [21] was 2.3. For the same compound, the Saluretic activity [6] was 7.1 m equiv 5hr-1 kg-1, the “Concentration of Cl-” value [22] was 3.24 m equiv 6hr-1 kg-1 and the Saluretic activity [23] was 0.53 m equiv 6hr-1 kg-1. The Ratio [24] was 1, the Saluretic activity [8] was 2.3 m equiv 5hr-1 kg-1 and the Saluretic activity [25] was 0.19 m equiv 6hr-1 kg-1. For the same compound, the Ratio [26] was 0.9, the Diuretic activity [27] was 37 ml kg-1 6hr-1 and the Ratio [28] was 4.9. For the same compound, the Saluretic activity [29] was 0.45 m equiv 6hr-1 kg-1.
CCCC[S+]([O-])c1cc(NCc2ccco2)c(S(=O)(=O)[O-])cc1S(N)(=O)=O.[Na+] (centres undefined) showed a Saluretic activity [1] of 1.4 m equiv 5hr-1 kg-1, a Saluretic activity [2] of 0.89 m equiv 6hr-1 kg-1 and a Diuretic activity [4] of 1 mL/kg. For the same compound, the Diuretic activity [5] was 34.9 ml kg-1 6hr-1, the Saluretic activity [6] was 0.9 m equiv 5hr-1 kg-1 and the Saldiuretic activity [30] was 0.35 (m equiv) 6hr-1 kg-1. The Saluretic activity [8] was 1 m equiv 5hr-1 kg-1, the Ratio [9] was 1 and the Saldiuretic activity [10] was 1.43 m equiv 6hr-1 kg-1. For the same compound, the Ratio [12] was 3.
